Residue numbers refer to the chain shown, from its start. The source made the active and inactive calls. The rule behind the calls is not given here.
Assays:
[1] = target: T1, Muscarinic acetylcholine receptor M1/M5 chimeric protein (Homo sapiens, UniProt P08912+P11229); assay: Inhibition of [3H](R)-QNB binding to human M1/M5(o2o3) chimeric receptor expressed in A9 L cells; assay type: cell-based, A9L
T1 sequence (P11229 whole entry): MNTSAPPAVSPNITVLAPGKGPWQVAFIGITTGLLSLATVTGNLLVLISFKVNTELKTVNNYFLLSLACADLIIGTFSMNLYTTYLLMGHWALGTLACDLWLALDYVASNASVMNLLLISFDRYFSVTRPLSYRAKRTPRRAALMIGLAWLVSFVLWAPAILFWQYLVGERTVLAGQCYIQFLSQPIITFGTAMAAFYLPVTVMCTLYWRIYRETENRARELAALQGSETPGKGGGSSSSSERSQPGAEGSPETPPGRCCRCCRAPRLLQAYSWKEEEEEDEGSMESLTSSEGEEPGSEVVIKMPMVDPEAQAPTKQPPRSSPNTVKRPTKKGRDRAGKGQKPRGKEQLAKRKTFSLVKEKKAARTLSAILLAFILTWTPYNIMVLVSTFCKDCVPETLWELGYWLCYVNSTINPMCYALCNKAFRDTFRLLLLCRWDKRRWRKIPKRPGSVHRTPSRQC
T1 sequence (P08912 whole entry): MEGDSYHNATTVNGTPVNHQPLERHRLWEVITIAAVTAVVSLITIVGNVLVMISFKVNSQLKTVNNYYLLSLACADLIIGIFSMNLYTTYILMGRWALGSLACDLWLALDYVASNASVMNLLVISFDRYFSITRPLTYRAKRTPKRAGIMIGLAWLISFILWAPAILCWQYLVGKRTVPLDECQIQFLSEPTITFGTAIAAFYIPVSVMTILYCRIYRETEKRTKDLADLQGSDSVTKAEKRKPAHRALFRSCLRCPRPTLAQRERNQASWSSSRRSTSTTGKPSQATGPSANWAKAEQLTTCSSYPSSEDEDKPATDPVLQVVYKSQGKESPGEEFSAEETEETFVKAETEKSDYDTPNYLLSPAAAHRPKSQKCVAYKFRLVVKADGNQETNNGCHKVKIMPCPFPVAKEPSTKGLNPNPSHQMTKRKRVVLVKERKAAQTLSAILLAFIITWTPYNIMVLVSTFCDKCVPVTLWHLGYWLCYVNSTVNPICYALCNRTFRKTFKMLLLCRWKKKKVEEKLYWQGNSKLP

[2] = target: T2, Muscarinic acetylcholine receptor M1/M5 chimeric protein (Homo sapiens) (UniProt P11229+P08912); assay: Agonist activity at human M1/M5(o2) chimeric receptor expressed in A9 L cells assessed as stimulation of phosphoinositide hydrolysis relative to carbachol; assay type: functional, cell-based; conditions: L929
Outline: (§1)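 A9 L cells stably expressing the receptor, seeded 24 h, labelled overnight with 10 µCi/mL [3H]inositol in inositol-free DMEM; ligands in HBSS with 10 mM LiCl, 20 mM HEPES, 37 °C, 1 h; formic acid extraction, inositol phosphates counted by SPA beads.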

[3] = system: T3, Muscarinic acetylcholine receptor M1 (Homo sapiens), P11229 [Q185E]; assay: Agonist activity at human M1 receptor Q185E mutant expressed in A9 L cells assessed as stimulation of phosphoinositide hydrolysis relative to carbachol; assay type: functional, cell-based; conditions: L929; outline: as §1
T3 sequence (whole entry): T1 sequence (P11229 whole entry) with Q185E

[4] = target: T2, Muscarinic acetylcholine receptor M1/M5 chimeric protein (Homo sapiens); assay: Agonist activity at human M1/M5(o2o3) chimeric receptor expressed in A9 L cells assessed as stimulation of phosphoinositide hydrolysis relative to carbachol; assay type: functional, cell-based; conditions: L929; outline: as §1
[5] = target: Muscarinic acetylcholine receptor M1 (Homo sapiens, UniProt P11229, E170K); assay type: functional, cell-based, L929
Sequence of Muscarinic acetylcholine receptor M1 (Homo sapiens, UniProt P11229, E170K) (P11229 whole entry E170K): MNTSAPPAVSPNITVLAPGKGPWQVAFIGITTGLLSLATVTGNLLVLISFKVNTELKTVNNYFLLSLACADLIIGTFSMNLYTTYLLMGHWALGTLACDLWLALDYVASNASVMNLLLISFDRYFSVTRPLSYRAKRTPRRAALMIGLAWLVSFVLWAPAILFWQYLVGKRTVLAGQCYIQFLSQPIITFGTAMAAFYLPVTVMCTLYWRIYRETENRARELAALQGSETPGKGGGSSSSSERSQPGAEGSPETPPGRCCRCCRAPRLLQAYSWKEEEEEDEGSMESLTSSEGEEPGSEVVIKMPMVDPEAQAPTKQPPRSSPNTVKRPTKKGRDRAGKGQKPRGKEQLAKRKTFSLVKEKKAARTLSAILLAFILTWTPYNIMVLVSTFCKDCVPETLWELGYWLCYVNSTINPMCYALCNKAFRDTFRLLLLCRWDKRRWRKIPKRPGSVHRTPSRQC

[6] = target: Muscarinic acetylcholine receptor M1 (Homo sapiens, UniProt P11229, T192A); assay: Inhibition of [3H](R)-QNB binding to human M1 receptor Thr192Ala mutant expressed in A9 L cells; assay type: cell-based, A9L
Sequence of Muscarinic acetylcholine receptor M1 (Homo sapiens, UniProt P11229, T192A) (P11229 whole entry T192A): as the sequence (P11229 whole entry E170K) above, with K170E, T192A counted along it

[7] = target: T4, Muscarinic acetylcholine receptor M5 (Homo sapiens) (UniProt P08912); assay: Agonist activity at human M5 receptor expressed in A9 L cells assessed as stimulation of phosphoinositide hydrolysis relative to carbachol; assay type: functional, cell-based; conditions: L929; outline: as §1
T4 sequence (whole entry): T1 sequence (P08912 whole entry)

[8] = target: T1, Muscarinic acetylcholine receptor M1/M5 chimeric protein; assay: Agonist activity at human M1/M5(o2) chimeric receptor expressed in A9 L cells assessed as stimulation of phosphoinositide hydrolysis; assay type: functional, cell-based, L929
[9] = target: T2, Muscarinic acetylcholine receptor M1/M5 chimeric protein (Homo sapiens); assay: Agonist activity at human M1/M5(o3) chimeric receptor expressed in A9 L cells assessed as stimulation of phosphoinositide hydrolysis relative to carbachol; assay type: functional, cell-based; conditions: L929; outline: as §1
[10] = target: T1, Muscarinic acetylcholine receptor M1/M5 chimeric protein; assay: Inhibition of [3H](R)-QNB binding to human M1/M5(o2) chimeric receptor expressed in A9 L cells; assay type: cell-based, A9L
[11] = target: T1, Muscarinic acetylcholine receptor M1/M5 chimeric protein; assay: Agonist activity at human M1/M5(o3) chimeric receptor expressed in A9 L cells assessed as stimulation of phosphoinositide hydrolysis; assay type: functional, cell-based, L929
[12] = target: T5, Muscarinic acetylcholine receptor M1 (Homo sapiens) (UniProt P11229); assay: Agonist activity at human M1 receptor expressed in A9 L cells assessed as stimulation of phosphoinositide hydrolysis relative to carbachol; assay type: functional, cell-based; conditions: L929; outline: as §1
T5 sequence (whole entry): T1 sequence (P11229 whole entry)

[13] = target: T1, Muscarinic acetylcholine receptor M1/M5 chimeric protein; assay: Inhibition of [3H](R)-QNB binding to human M1/M5(o3) chimeric receptor expressed in A9 L cells; assay type: cell-based, A9L
[14] = system: T6, Muscarinic acetylcholine receptor M1 (Homo sapiens), P11229 [E170K]; assay: Agonist activity at human M1 receptor E170K mutant expressed in A9 L cells assessed as stimulation of phosphoinositide hydrolysis relative to carbachol; assay type: functional, cell-based; conditions: L929; outline: as §1
T6 sequence (whole entry): T1 sequence (P11229 whole entry) with E170K

[15] = target: Muscarinic acetylcholine receptor M1 (Homo sapiens, UniProt P11229, Q185E); assay type: functional, cell-based, L929
Sequence of Muscarinic acetylcholine receptor M1 (Homo sapiens, UniProt P11229, Q185E) (P11229 whole entry Q185E): as the sequence (P11229 whole entry E170K) above, with K170E, Q185E counted along it

In the case of `CN1CCC=C(c2nsnc2OCCOCCOCCOCCOc2nsnc2C2=CCCN(C)C2)C1`, the Ki [1] is reported as 100 nM, the Smax [2] is reported as 34% and the Smax [3] is reported as 50%. The Smax [4] was 2%, the EC50 [5] was 10 nM and the Ki [6] was 100 nM. The Activity [7] was “inactive”, the EC50 [8] was 79.4 nM and the Smax [9] was 23%. The Ki [10] was 39.8 nM, the EC50 [11] was 631 nM and the Smax [12] was 69%. For the same compound, the Ki [13] was 20 nM, the Smax [14] was 66% and the EC50 [15] was 50.1 nM.

Source: ChEMBL document CHEMBL1138216, “Design and synthesis of novel derivatives of the muscarinic agonist tetra(ethylene glycol)(3-methoxy-1,2,5-thiadiazol-4-yl) [3-(1-methyl-1,2,5,6-tetrahydropyrid-3-yl)-1,2,5-thiadiazol-4-yl] ether (CDD-0304): effects of structural modifications on the binding and activity at muscarinic receptor …” (J Med Chem, 2006)
